What was measured:
A-427 [1] = experiment: Cytotoxicity against human A427 cells at 20 uM after 96 hrs by crystal violet staining relative to control; type: functional
Outline: (§1)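 Cell lines from DSMZ (German collection). Cells exposed to 20 µM test substance at 37 °C for 96 h; medium removed and adherent (living) cells stained with crystal violet. Growth given as % of untreated control; averages of two independent experiments.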

[2] = molecular target: Sigma non-opioid intracellular receptor 1 (Cavia porcellus, UniProt Q60492); experiment: Displacement of [3H](+)-pentazocine from opioid sigma1 receptor in guinea pig brain homogenate; type: tissue-based
Sequence of Sigma non-opioid intracellular receptor 1 (Q60492 whole entry): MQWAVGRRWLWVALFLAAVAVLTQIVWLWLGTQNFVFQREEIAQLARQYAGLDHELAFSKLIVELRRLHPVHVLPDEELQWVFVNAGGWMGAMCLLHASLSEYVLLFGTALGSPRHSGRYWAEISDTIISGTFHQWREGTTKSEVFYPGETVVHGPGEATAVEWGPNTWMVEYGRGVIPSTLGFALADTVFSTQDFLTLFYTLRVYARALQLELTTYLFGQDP
Outline: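 Non-specific binding with 10 µM unlabeled (+)-pentazocine. Filtration, scintillation counting; IC50 by nonlinear regression, Ki by Cheng–Prusoff; triplicates, mean ± SEM of three independent experiments.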

[3] = Selectivity ratio of Ki for rat sigma2 receptor to Ki for guinea pig sigma1 receptor
5637 = experiment: Cytotoxicity against human 5637 cells at 20 uM after 96 hrs by crystal violet staining relative to control; type: functional; outline: as §1
RT-4 = experiment: Cytotoxicity against human RT4 cells at 20 uM after 96 hrs by crystal violet staining relative to control; type: functional; outline: as §1
[4] = Displacement of [3H][…] from opioid sigma2 receptor in rat liver homogenate in presence of (+)-pentazocine; type: tissue-based
Outline: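 Rat liver membranes (about 100 µg protein, 50 mM Tris pH 8.0) incubated 180 min at room temperature with six concentrations of test compound, 3 nM [3H]-ditolylguanidine (Kd 17.9 nM) and 500 nM (+)-pentazocine. […] IC50 by nonlinear regression, Ki by Cheng–Prusoff; triplicates, mean ± SEM of three experiments.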

MCF7 = experiment: Cytotoxicity against human MCF7 cells after 96 hrs at 20 uM by crystal violet staining relative to control; type: functional; outline: as §1
DAN-G = experiment: Cytotoxicity against human DAN-G cells after 96 hrs at 20 uM by crystal violet staining relative to control; type: functional; outline: as §1
[5] = Cytotoxicity against human LCLC-103H cells at 20 uM after 96 hrs by crystal violet staining relative to control; type: functional; outline: as §1
Sus scrofa = organism: Sus scrofa; experiment: Displacement of [3H]MK-801 from NMDA receptor in pig brain cortex at 1 uM
A-427 [6] = experiment: Cytotoxicity against human A427 cells after 96 hrs by crystal violet staining relative to control; type: functional, cell-based; conditions: A-427, 96 h
Outline: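 Crystal violet microtiter assay, 96 h exposure at 37 °C. Five serial dilutions from DMF stock solutions; concentrations giving T/C between 10% and 90% used, and IC50 calculated by least-squares analysis of dose–response curves.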

[7] = molecular target: Sigma non-opioid intracellular receptor 1 (Cavia porcellus) (UniProt Q60492); experiment: Displacement of [3H](+)-pentazocine from opioid sigma1 receptor in guinea pig brain homogenate at 1 uM; type: tissue-based
Sequence of Sigma non-opioid intracellular receptor 1 (Cavia porcellus) (Q60492 whole entry): as above
Outline: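 Guinea pig brain membranes (about 75 µg protein, 50 mM Tris pH 7.4) with 2 nM [3H]-(+)-pentazocine, 180 min at 37 °C. Test compound at 1 µM; inhibition of radioligand binding reported. Non-specific binding with 10 µM unlabeled (+)-pentazocine; filtration and scintillation counting.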

Ki [2]	Ratio [3]	Ki [4]	Activity (Sus scrofa)	inhibition [7]	Structure (SMILES)	Activity (A-427 [1])	Activity 5637	Activity (RT-4)	Activity (MCF7)	Activity (DAN-G)	Activity [5]	IC50 (A-427 [6])
11 nM	20	203 nM	< 25%		C=CCN1C[C@@H]2CCC[C@H]1CN2Cc1ccc(OC)cc1	42%	87%	65%	65%	92%	91%	
343 nM	4	1210 nM	< 25%		C=CCN1C[C@H]2[C@@H](O)CC[C@@H]1CN2Cc1ccc(OC)cc1	90%	104%	107%	99%	100%	111%	
		13500 nM	< 25%	37%	C=CCN1C[C@H]2[C@@H](OC)CC[C@@H]1CN2Cc1ccc(OC)cc1OC	49%	63%	87%	79%	84%	98%	18900 nM

From ChEMBL document CHEMBL1140857 (Bioorg Med Chem, 2009)
